In ChEMBL document CHEMBL4007396, “New diphenylmethane derivatives as peroxisome proliferator-activated receptor alpha/gamma dual agonists endowed with anti-proliferative effects and mitochondrial activity” (Eur J Med Chem, 2017):
Activity calls are given as the source filed them. The rule behind the calls is not given here.

Assays:
[1] = molecular target: T1, Peroxisome proliferator-activated receptor alpha (Homo sapiens) (UniProt Q07869); assay: Agonist activity at PPARalpha in human HepG2 cells assessed as increase in CAC protein expression level at 1 uM after 48 hrs by Western blot method; assay type: cell-based
T1 sequence (whole entry): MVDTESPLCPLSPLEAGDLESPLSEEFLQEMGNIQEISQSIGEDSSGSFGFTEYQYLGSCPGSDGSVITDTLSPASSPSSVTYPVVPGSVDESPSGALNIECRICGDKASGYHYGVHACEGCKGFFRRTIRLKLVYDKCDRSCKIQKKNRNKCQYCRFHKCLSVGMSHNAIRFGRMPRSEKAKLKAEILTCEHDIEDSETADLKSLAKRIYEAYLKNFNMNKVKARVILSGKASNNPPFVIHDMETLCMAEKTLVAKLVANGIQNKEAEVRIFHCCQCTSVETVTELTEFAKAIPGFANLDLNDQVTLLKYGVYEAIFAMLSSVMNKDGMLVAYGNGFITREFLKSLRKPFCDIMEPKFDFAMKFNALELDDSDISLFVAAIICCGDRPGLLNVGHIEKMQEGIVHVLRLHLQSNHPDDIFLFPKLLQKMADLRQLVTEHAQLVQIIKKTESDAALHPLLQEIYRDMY
Summary of the method: (§1)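 HepG2 serum-depleted 24 h, then treated 48 h with 1 μM compound (Wy-14,643 at 50 μM as reference). Nitrocellulose immunoblots probed for CAC, CPT1 or PPARα with β-actin loading control, chemiluminescent detection; band densitometry expressed as fold change versus untreated cells; three independent experiments.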

[2] = molecular target: T2, Peroxisome proliferator-activated receptor alpha (Homo sapiens, UniProt Q07869); assay: Binding affinity to PPARalpha (unknown origin) assessed as thermodynamic dissociation constant by SPR assay; details: read-out: Kd
T2 sequence (Q07869 whole entry): T1 sequence (whole entry)

[3] = molecular target: T3, Peroxisome proliferator-activated receptor gamma (Homo sapiens) (UniProt P37231); assay: Agonist activity at PPARgamma in human HT-29 cells harboring APC mutant assessed as inhibition of Wnt/beta-catenin signaling pathway by measuring decrease in c-Myc level at 10 uM treated for 24 hrs by Western blot method; assay type: cell-based
T3 sequence (whole entry): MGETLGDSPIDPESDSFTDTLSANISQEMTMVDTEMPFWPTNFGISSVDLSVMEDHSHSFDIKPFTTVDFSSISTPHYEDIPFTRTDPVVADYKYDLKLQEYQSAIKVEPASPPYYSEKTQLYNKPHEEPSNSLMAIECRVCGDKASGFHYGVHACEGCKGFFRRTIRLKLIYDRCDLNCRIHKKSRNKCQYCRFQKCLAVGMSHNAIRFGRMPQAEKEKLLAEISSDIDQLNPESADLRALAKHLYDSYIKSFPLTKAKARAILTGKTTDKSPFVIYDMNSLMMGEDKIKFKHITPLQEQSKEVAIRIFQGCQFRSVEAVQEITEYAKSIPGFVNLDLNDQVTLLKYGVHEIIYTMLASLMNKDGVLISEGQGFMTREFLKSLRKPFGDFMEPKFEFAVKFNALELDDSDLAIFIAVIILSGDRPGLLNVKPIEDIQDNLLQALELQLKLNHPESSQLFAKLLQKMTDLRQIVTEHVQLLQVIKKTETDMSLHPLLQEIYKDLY
Summary of the method: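 RIPA lysates, 80 μg protein immunoblotted for c-Myc with β-actin loading control; c-Myc/β-actin densitometry, mean ± SD of at least three independent experiments.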

[4] = molecular target: T2, Peroxisome proliferator-activated receptor alpha; assay: Transactivation of GAL4-fused human PPARalpa LBD expressed in human HepG2 cells after 20 hrs by luciferase reporter gene assay; assay type: cell-based
[5] = molecular target: T1, Peroxisome proliferator-activated receptor alpha (Homo sapiens); assay: Agonist activity at PPARalpha in human HepG2 cells assessed as increase in mitochondrial mass at 1 uM by CellLight Mitochondria-GFP staining based fluorescent microscopic method relative to control; assay type: cell-based
Summary of the method: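 Serum-free HepG2 at 60% confluence transduced with Mitochondria-GFP BacMam 2.0 (50 particles/cell) and given 1 μM compound or 50 μM Wy-14,643 for 24 h. Imaged at 20x with GFP filters (ex 485/em 535 nm); separately, SDS/Tris pH 7.5 lysates read at ex 475, em 500-550 nm. Mean ± SD of three experiments, ANOVA/Bonferroni.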

[6] = molecular target: T4, Peroxisome proliferator-activated receptor delta (Homo sapiens, UniProt Q03181); assay: Binding affinity to PPARdelta (unknown origin) assessed as kinetic dissociation constant by SPR assay
T4 sequence (Q03181 whole entry): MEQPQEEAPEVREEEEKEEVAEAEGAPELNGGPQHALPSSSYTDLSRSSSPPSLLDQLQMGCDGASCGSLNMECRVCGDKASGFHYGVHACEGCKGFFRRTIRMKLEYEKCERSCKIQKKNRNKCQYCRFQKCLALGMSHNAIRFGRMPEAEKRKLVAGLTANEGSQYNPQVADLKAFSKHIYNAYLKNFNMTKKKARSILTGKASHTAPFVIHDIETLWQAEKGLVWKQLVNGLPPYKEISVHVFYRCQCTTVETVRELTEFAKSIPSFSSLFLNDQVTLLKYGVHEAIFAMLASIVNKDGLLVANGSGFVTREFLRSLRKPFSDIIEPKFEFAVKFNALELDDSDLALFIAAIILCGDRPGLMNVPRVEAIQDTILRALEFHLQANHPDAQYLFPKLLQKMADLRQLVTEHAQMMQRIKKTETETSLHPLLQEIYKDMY

[7] = tested on: HT-29; assay: Growth inhibition of human HT-29 cells assessed as cell vitality at 5 to 10 uM up to 72 hrs by hemocytometry relative to control; assay type: functional; set-up: scale not given: the % may be the effect or the level left
Summary of the method: (§2)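 Exponentially growing HT-29 colon adenocarcinoma cells (D-MEM, 10% FBS, 37 °C, 5% CO2) exposed to vehicle (DMSO, final <0.1%) or 1, 5 and 10 μM compound in 10% FBS medium for 24, 48 and 72 hs; cells washed, trypsinized and counted by Bürker hemocytometer, three counts per well. Viability relative to vehicle; mean ± SD of three independent experiments in duplicate.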

[8] = molecular target: T1, Peroxisome proliferator-activated receptor alpha (Homo sapiens); assay: Agonist activity at PPARalpha in human HepG2 cells assessed as increase in CPT1 protein expression level at 1 uM after 48 hrs by Western blot method; assay type: cell-based; summary of the method: as §1
[9] = molecular target: T1, Peroxisome proliferator-activated receptor alpha (Homo sapiens); assay: Agonist activity at PPARalpha assessed as induction of positive regulatory loop based receptor transcriptional activation by measuring upregulation of PPARalpha protein expression level in human HepG2 cells at 1 uM after 48 hrs by Western blot method; assay type: cell-based; summary of the method: as §1
[10] = molecular target: T5, Peroxisome proliferator-activated receptor gamma (Homo sapiens, UniProt P37231); assay: Binding affinity to PPARgamma (unknown origin) assessed as thermodynamic dissociation constant by SPR assay; details: read-out: Kd
T5 sequence (P37231 whole entry): T3 sequence (whole entry)

[11] = Growth inhibition of HEK293T cells assessed as cell vitality at 10 uM after 48 hrs by hemocytometry relative to control; assay type: cell-based, HEK-293T; details: human, read-out: Activity
Summary of the method: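 HEK293T grown in DMEM with 10% FBS, penicillin-streptomycin and L-glutamine, exposed 48 h to 10 μM compound (DMSO under 0.1% final) alongside HT-29. Cells trypsinized and counted on a Bürker hemocytometer, three counts per well; viability relative to vehicle-treated cells; three independent experiments in duplicate, mean ± SD.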

[12] = tested on: HT-29; assay: Growth inhibition of human HT-29 cells assessed as cell vitality at 5 uM up to 72 hrs by hemocytometry relative to control; assay type: functional; set-up: scale not given: the % may be the effect or the level left; summary of the method: as §2
[13] = tested on: HT-29; assay: Growth inhibition of human HT-29 cells assessed as cell vitality at 10 uM after 48 hrs by hemocytometry relative to control; assay type: functional; set-up: scale not given: the % may be the effect or the level left; summary of the method: as §2

Structure (SMILES)	Activity [1]	Kd [2] [nM]	Activity [3]	EC50 [4] [nM]	Activity [5] [%]	Kd [6]	Activity [7]	Activity [8]	Activity [9]	Kd [10] [nM]	viability at 48 h, 10 µM [11] [%]	Activity [12] [%]	Activity [13] [%]
C[C@@H](Oc1ccc(Cc2ccc(OCc3coc(-c4ccccc4)n3)cc2)cc1)C(=O)O	Active	0.86	Active	42	30	Not Active	40 - 60%	Active	Active	3.7			
C[C@H](Oc1ccc(Cc2ccc(OCc3coc(-c4ccccc4)n3)cc2)cc1)C(=O)O	Active	0.75	Active	46	30	Not Active		Active	Active	4.9	75	45	40
